ChEMBL document CHEMBL1133855 (Bioorg Med Chem Lett, 2001)

Legend:
[1] = target: T1, Adenosine receptor A3 (Homo sapiens, UniProt P0DMS8); assay: Displacement of [125I]AB-MECA from human Adenosine A3 receptor expressed in CHO cells; assay type: cell-based
T1 sequence (P0DMS8 whole entry): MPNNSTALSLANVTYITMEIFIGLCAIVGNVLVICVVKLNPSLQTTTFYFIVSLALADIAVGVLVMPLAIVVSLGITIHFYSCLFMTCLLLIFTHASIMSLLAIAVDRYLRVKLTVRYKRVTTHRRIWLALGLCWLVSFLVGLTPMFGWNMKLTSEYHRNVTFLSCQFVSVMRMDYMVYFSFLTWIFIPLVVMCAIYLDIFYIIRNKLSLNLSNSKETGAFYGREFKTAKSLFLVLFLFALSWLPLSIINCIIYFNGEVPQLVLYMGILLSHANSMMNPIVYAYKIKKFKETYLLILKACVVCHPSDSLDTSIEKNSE

[2] = target: T2, Adenosine receptor A1 (Homo sapiens, UniProt P30542); assay: Affinity for Adenosine A1 receptor by displacement of [3H]DPCPX from human cerebral cortex; assay type: tissue-based
T2 sequence (P30542 whole entry): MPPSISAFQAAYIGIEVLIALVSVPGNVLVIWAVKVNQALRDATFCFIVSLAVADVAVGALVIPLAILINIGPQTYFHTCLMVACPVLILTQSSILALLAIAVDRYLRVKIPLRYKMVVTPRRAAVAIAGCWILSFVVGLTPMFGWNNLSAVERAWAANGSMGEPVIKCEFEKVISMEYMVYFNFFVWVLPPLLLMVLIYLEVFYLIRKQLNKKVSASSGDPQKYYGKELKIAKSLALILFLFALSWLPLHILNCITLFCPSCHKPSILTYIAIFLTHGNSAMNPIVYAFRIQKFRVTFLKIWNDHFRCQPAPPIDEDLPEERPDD
Procedure, shortened: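 Membranes from human cerebral cortex; competition against [3H]DPCPX. IC50 fitted by non-linear least squares and converted to Ki via Cheng–Prusoff; means ± SE of three experiments.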

[3] = target: Adenosine receptor A2a (Homo sapiens, UniProt P29274); assay: Affinity for A2a receptor by displacement of [3H]-CGS- 21680 from human striatum
Adenosine receptor A2a, sequence (P29274 whole entry): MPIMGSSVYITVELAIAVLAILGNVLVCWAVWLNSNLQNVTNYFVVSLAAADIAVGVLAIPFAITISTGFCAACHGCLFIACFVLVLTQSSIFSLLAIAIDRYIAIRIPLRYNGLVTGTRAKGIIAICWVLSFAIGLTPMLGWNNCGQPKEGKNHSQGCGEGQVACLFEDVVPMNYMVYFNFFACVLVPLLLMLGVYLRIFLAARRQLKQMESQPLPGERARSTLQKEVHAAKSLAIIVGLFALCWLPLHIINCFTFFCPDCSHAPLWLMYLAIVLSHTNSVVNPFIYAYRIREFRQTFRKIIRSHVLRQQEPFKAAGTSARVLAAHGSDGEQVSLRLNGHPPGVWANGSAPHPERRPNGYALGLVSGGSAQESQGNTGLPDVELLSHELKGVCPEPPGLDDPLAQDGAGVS

Ki [1]	Ki [2]	Ki [3]	SMILES
0.0236 µM	> 10 µM	6.08 µM	CCNC(=O)[C@H]1OC(n2cnc3c(NCCCCCCNc4ccc([N+](=O)[O-])c5nonc45)ncnc32)[C@H](O)[C@@H]1O (stereo not given in full)
0.381 µM	> 10 µM	> 10 µM	CCNC(=O)[C@H]1OC(n2cnc3c(NCCCCNc4ccc([N+](=O)[O-])c5nonc45)ncnc32)[C@H](O)[C@@H]1O (stereo not given in full)
0.0558 µM	> 10 µM	6.75 µM	CCNC(=O)[C@H]1OC(n2cnc3c(NCCNc4ccc([N+](=O)[O-])c5nonc45)ncnc32)[C@H](O)[C@@H]1O (stereo not given in full)
0.00744 µM	3.48 µM	5.1 µM	CCNC(=O)[C@H]1OC(n2cnc3c(NCCCCCCCCNc4ccc([N+](=O)[O-])c5nonc45)ncnc32)[C@H](O)[C@@H]1O (stereo not given in full)
0.0281 µM	6.35 µM	6.1 µM	CCNC(=O)[C@H]1OC(n2cnc3c(NCCCCCCCCCCNc4ccc([N+](=O)[O-])c5nonc45)ncnc32)[C@H](O)[C@@H]1O (stereo not given in full)
